What was measured:
Format in all cases: functional
[1] = system: Echinochloa crus-galli; assay: Post-emergence herbicidal activity against Echinochloa crus-galli (barnyard grass) assessed as inhibition at 150 g/hectare treated at one-leaf stage by green house assay
How it was run: (§1)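 Monocot weeds were sprayed postemergence in the greenhouse at the one-leaf stage with diluted formulation solutions. Primary dose was 150 g ai/ha, with follow-up doses of 75 and 37.5 g ai/ha for selected compounds. Activity is scored as percent herbicidal damage compared with an untreated control.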

[2] = system: Setaria viridis; assay: Post-emergence herbicidal activity against Setaria viridis (green foxtail) assessed as inhibition at 150 g/hectare treated at one-leaf stage by green house assay; how it was run: as §1
[3] = system: Digitaria sanguinalis; assay: Post-emergence herbicidal activity against Digitaria sanguinalis (hairy crabgrass) assessed as inhibition at 150 g/hectare treated at one-leaf stage by green house assay; how it was run: as §1
[4] = system: Amaranthus retroflexus; assay: Post-emergence herbicidal activity against Amaranthus retroflexus assessed as inhibition at 150 g/hectare treated at two-leaf stage by green house assay
How it was run: (§2)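 Greenhouse postemergence spray of diluted formulation solutions onto broadleaf weeds at the two-leaf stage. Primary screen at 150 g ai/ha, with selected compounds retested at 75 and 37.5 g ai/ha. Abutilon was tested at 150 g ai/ha only. Read-out is percent herbicidal damage relative to an untreated control.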

[5] = system: Eclipta prostrata; assay: Post-emergence herbicidal activity against Eclipta prostrata assessed as inhibition at 150 g/hectare treated at two-leaf stage by green house assay; how it was run: as §2
[6] = system: Abutilon theophrasti; assay: Post-emergence herbicidal activity against Abutilon theophrasti (velvetleaf) assessed as inhibition at 150 g/hectare treated at two-leaf stage by green house assay; how it was run: as §2
[7] = system: Brassica juncea; assay: Post-emergence herbicidal activity against Brassica juncea assessed as inhibition at 150 g/hectare treated at two-leaf stage by green house assay; how it was run: as §2

| SMILES | inhibition at 150 g/ha [1] [%] | inhibition at 150 g/ha [2] [%] | inhibition at 150 g/ha [3] [%] | inhibition at 150 g/ha [4] [%] | inhibition at 150 g/ha [5] [%] | inhibition at 150 g/ha [6] [%] | inhibition at 150 g/ha [7] [%] |
| --- | --- | --- | --- | --- | --- | --- | --- |
| COP(=O)(OC)C(C)OC(=O)COc1ccc(Cl)cc1C (stereo unspecified) | 0 | 0 | 0 | 10 | 30 | 82 | 20 |
| CC1(C)COP(=O)(C(OC(=O)COc2ccc(Cl)cc2)c2ccco2)OC1 (stereo unspecified) | 0 | 0 | 0 | 55 | 50 | 70 | 70 |
| Cc1cc(OCC(=O)OC(c2ccco2)P2(=O)OCC(C)(C)CO2)ccc1Cl (stereo unspecified) | 0 | 0 | 0 | 60 | 55 | 70 | 65 |
| Cc1cc(Cl)ccc1OCC(=O)OC(c1ccco1)P1(=O)OCC(C)(C)CO1 (stereo unspecified) | 60 | 0 | 0 | 100 | 70 | 100 | 90 |
| CC1(C)COP(=O)(C(OC(=O)COc2ccccc2Cl)c2ccccc2)OC1 (stereo unspecified) | 0 | 0 | 0 | 75 | 65 | 70 | 75 |
| CC1(C)COP(=O)(C(OC(=O)COc2ccc(Cl)cc2)c2ccccc2)OC1 (stereo unspecified) | 0 | 0 | 0 | 60 | 50 | 65 | 70 |
| Cc1cc(OCC(=O)OC(c2ccccc2)P2(=O)OCC(C)(C)CO2)ccc1Cl (stereo unspecified) | 0 | 0 | 0 | 65 | 60 | 65 | 65 |
| Cc1cc(Cl)ccc1OCC(=O)OC(c1ccccc1)P1(=O)OCC(C)(C)CO1 (stereo unspecified) | 40 | 0 | 0 | 100 | 75 | 100 | 90 |

— ChEMBL document CHEMBL3044653, “Synthesis and herbicidal activity of 2-(substituted phenoxyacetoxy)alkyl-5,5-dimethyl-1,3,2-dioxaphosphinan-2-one” (J Agric Food Chem, 2012)
